Here are results for 3 compounds from ChEMBL document CHEMBL1629603, “Voriconazole increases while itraconazole decreases plasma meloxicam concentrations” (Antimicrob Agents Chemother, 2009).

Data set [1] has as its system Plasma. The data set is described as follows: Fraction unbound in human at 15 mg, po pretreated with itraconazole at 200 mg, po qd for 4 days. Particulars: in vivo, 96 h. In kind it is ADME, organism-based. The procedure, abridged:
(§1)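 Plasma drawn 5 h after the single oral dose in each crossover phase (control, voriconazole 400 mg q12h day 1 then 200 mg q12h day 2, or itraconazole 200 mg daily for 4 days, last azole dose 1 h before). Ultrafiltered through a YM30 membrane at 1,200 x g, 25°C, 30 min. Free drug by LC-MS/MS; bound fraction derived from free versus total.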

In data set [2] the test system is Homo sapiens. The experiment in a line: Inhibition of TxB2 production in human blood at 15 mg, po after 48 hrs by enzyme immunoassay pretreated with itraconazole at 200 mg, po qd for 4 days. It counts as functional. The procedure, abridged: (§2)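 Ex vivo COX-1 index in healthy volunteers. Blood drawn without anticoagulant before and 5, 8, 12, 24, 48 h after the single oral dose, then clotted 1 h at 37°C. Serum TxB2 measured by enzyme immunoassay. Percent decrease calculated against each subject's own predose baseline, within a crossover with control or azole-pretreated phases.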

Data set [3] deals with Plasma. The experiment in a line: Fraction unbound in human plasma at 15 mg, po. It counts as ADME, organism-based. Particulars: in vivo. In short, it runs like this:
as §1

In data set [4] the test system is Homo sapiens. The experiment in a line: Inhibition of TxB2 production in human blood at 15 mg, po measured up to 48 hrs by enzyme immunoassay pretreated with itraconazole at 200 mg, po qd for 4 days. It counts as functional, organism-based. The procedure, abridged: as §2
A short description of data set [5]: AUC (0 to 72 hrs) in human at 15 mg, po. It counts as ADME, organism-based. The arrangement: dose 15 mg, time < 72 hr, route oral. The conditions noted are these: plasma. In short, it runs like this: (§3)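 Healthy male volunteers (n=12), randomized three-phase Latin-square crossover with 4-week washout; single oral dose after overnight fast, lunch at 4 h. Venous plasma sampled predose and 1–72 h, stored –70°C; total drug by LC-MS/MS (piroxicam internal standard). Cmax and Tmax read directly from concentration data; AUC0-72 by linear (rising) / log (descending) trapezoidal rule.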

A short description of data set [6]: Cmax in human at 15 mg, po. It counts as ADME, organism-based. The conditions noted are these: in vivo. Further details: dose 15 mg, route oral. In short, it runs like this: as §3
Data set [7] in a line: Tmax in human at 15 mg, po. The conditions noted are these: in vivo. It counts as ADME, organism-based. The procedure, abridged:
as §3

A short description of data set [8]: Protein binding in human plasma at 15 mg, po after 5 hrs. It counts as ADME, organism-based. Particulars: read-out: PPB (converted). In short, it runs like this: as §1
Data set [9] can be described thus: Protein binding in human at 15 mg, po pretreated with voriconazole at 400 mg, po every 12 hrs for 1 day and 200, po mg every 12 hrs for one additional day measured after 5 hrs last post dose. In kind it is ADME, organism-based. Particulars: plasma, read-out: PPB (converted). In short, it runs like this: as §1
Data set [10] in a line: Protein binding in human at 15 mg, po pretreated with itraconazole at 200 mg, po qd for 4 days measured after 5 hrs last post dose. The conditions noted are these: plasma, read-out: PPB (converted). It counts as ADME, organism-based. In short, it runs like this: as §1
The subject of data set [11] is Homo sapiens. The experiment in a line: Inhibition of TxB2 production in human blood at 15 mg, po after 5 hrs by enzyme immunoassay. In kind it is functional. The procedure, abridged:
as §2

Data set [12] deals with Homo sapiens. The data set is described as follows: Inhibition of TxB2 production in human blood at 15 mg, po after 8 hrs by enzyme immunoassay. It counts as functional. In short, it runs like this: as §2
Data set [13] deals with Homo sapiens. The data set is described as follows: Inhibition of TxB2 production in human blood at 15 mg, po after 12 hrs by enzyme immunoassay. It counts as functional. The procedure, abridged:
as §2

Data set [14] concerns Homo sapiens. The data set is described as follows: Inhibition of TxB2 production in human blood at 15 mg, po after 24 hrs by enzyme immunoassay. In kind it is functional. In short, it runs like this: as §2
The subject of data set [15] is Homo sapiens. The experiment in a line: Inhibition of TxB2 production in human blood at 15 mg, po after 48 hrs by enzyme immunoassay. In kind it is functional. In short, it runs like this:
as §2

Data set [16] has as its system Homo sapiens. The experiment in a line: Toxicity in human assessed as altered color vision changes at 400 mg, po every 12 hrs for 1 day and 200, po mg every 12 hrs for one additional day. It counts as organism-based. The conditions noted are these: in vivo.
The test system of data set [17] is Homo sapiens. The data set is described as follows: Toxicity in human assessed as photophobia at 400 mg, po every 12 hrs for 1 day and 200, po mg every 12 hrs for one additional day. In kind it is organism-based. The conditions noted are these: in vivo.
The test system of data set [18] is Plasma. The experiment in a line: Fraction unbound in human at 15 mg, po pretreated with voriconazole at 400 mg, po every 12 hrs for 1 day and 200, po mg every 12 hrs for one additional day. The conditions noted are these: in vivo. It counts as ADME, organism-based. In short, it runs like this:
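Healthy volunteers, open-label randomized crossover; 15 mg oral meloxicam given fasted 1 h after the last voriconazole dose. Plasma drawn 5 h post-dose; 1 ml ultrafiltered (YM30 filter, 1,200 x g, 25°C, 30 min). Unbound meloxicam measured by LC-MS/MS (positive ion, piroxicam internal standard; standards 0.5–50 ng/ml), all samples in one run.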

Data set [19] relates to Homo sapiens. The experiment in a line: Inhibition of TxB2 production in human blood at 15 mg, po after 5 hrs by enzyme immunoassay pretreated with voriconazole at 400 mg, po every 12 hrs for 1 day and 200, po mg every 12 hrs for one additional day. In kind it is functional. In short, it runs like this:
(§4)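 Design: 12 healthy males, Latin-square three-phase crossover, 4-week washout; 15 mg oral meloxicam given fasted 1 h after the last voriconazole dose. Blood taken before and at 5, 8, 12, 24, 48 h into glass tubes without anticoagulant, clotted 1 h at 37°C. Serum TxB2 measured by enzyme immunoassay. Reported as percent decrease versus each subject's own baseline.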

Data set [20] deals with Homo sapiens. The data set is described as follows: Inhibition of TxB2 production in human blood at 15 mg, po after 8 hrs by enzyme immunoassay pretreated with voriconazole at 400 mg, po every 12 hrs for 1 day and 200, po mg every 12 hrs for one additional day. It counts as functional. The procedure, abridged:
as §4

Data set [21] concerns Homo sapiens. The data set is described as follows: Inhibition of TxB2 production in human blood at 15 mg, po after 12 hrs by enzyme immunoassay pretreated with voriconazole at 400 mg, po every 12 hrs for 1 day and 200, po mg every 12 hrs for one additional day. In kind it is functional. In short, it runs like this: as §4
Data set [22] has as its system Homo sapiens. The data set is described as follows: Inhibition of TxB2 production in human blood at 15 mg, po after 24 hrs by enzyme immunoassay pretreated with voriconazole at 400 mg, po every 12 hrs for 1 day and 200, po mg every 12 hrs for one additional day. It counts as functional. The procedure, abridged:
as §4

The subject of data set [23] is Homo sapiens. The experiment in a line: Inhibition of TxB2 production in human blood at 15 mg, po after 48 hrs by enzyme immunoassay pretreated with voriconazole at 400 mg, po every 12 hrs for 1 day and 200, po mg every 12 hrs for one additional day. It counts as functional. In short, it runs like this: as §4

Calls of active or inactive are those of the source. The rule behind the calls is not given here.

As to `CCC(C)n1ncn(-c2ccc(N3CCN(c4ccc(OCC5COC(Cn6cncn6)(c6ccc(Cl)cc6Cl)O5)cc4)CC3)cc2)c1=O` (stereo not drawn) [ITRACONAZOLE], in the data set on Plasma [1], the Fu is 0.18%.
On to `Cc1cnc(NC(=O)C2=C(O)c3ccccc3S(=O)(=O)N2C)s1` [MELOXICAM], for which the “inhibition (INH)” value in the data set on Homo sapiens [2] stood at 29%; in the data set on Homo sapiens [11], 30%; with Homo sapiens [12], 37%; with Homo sapiens [13] it was 56%; in the data set with Homo sapiens [14], 28%; in the data set with Homo sapiens [15] it was 25%. Besides, the Fu in the data set on Plasma [3] worked out at 0.18%. Moreover, the inhibition result in the data set with Homo sapiens [4] was “inactive”. This compound registered an AUC(0-t) at 72 h in data set [5] of 32400 ng·h/mL. The Cmax in [6] came out at 1250 ng/mL. In addition, the Tmax in data set [7] amounted to 4 h. Further, the fraction unbound at 5 h in data set [8] was 0.0017; in [9], 0.0017; in [10], 0.0018.
As for `C[C@@H](c1ncncc1F)[C@](O)(Cn1cncn1)c1ccc(F)cc1F` [VORICONAZOLE], the Activity result in the data set with Homo sapiens [16] and with Homo sapiens [17] was “Toxic” each time. Besides, in the data set on Plasma [18], the Fu stood at 0.17%. Also, the “inhibition (INH)” value in the data set on Homo sapiens [19] is listed as 37%; in the data set on Homo sapiens [20], 46%; in the data set with Homo sapiens [21], 49%; with Homo sapiens [22] it was 31%; in the data set on Homo sapiens [23], 14%.
